Reference: paper PMC5755971 (Journal of the American Chemical Society, 2017)
Where a SMILES comes first, the peptide text is derived from it. [ ]: non-standard residue; d: D form. Dolaproine = CO[C@@H]([C@@H]1CCCN1)[C@@H](C)C(=O)O; Dil = CC[C@H](C)[C@H](NC)[C@@H](CC(=O)O)OC; NMeV = CN[C@H](C(=O)O)C(C)C

Columns and labels:
human CD22 = settings: cited from earlier work
Daudi cells [1] = assay: cytotoxicity assay for ligand-toxin conjugates; type: cell-based; settings: read-out: EC50 (cytotoxicity), 72h, MTT
hCD22 [2] = target: T1, hCD22 (Homo sapiens, UniProt P20273); assay: flow cytometry competitive binding assay, Neu5Gc-PAA to hCD22-CHO cells
T1 sequence (P20273 20-847): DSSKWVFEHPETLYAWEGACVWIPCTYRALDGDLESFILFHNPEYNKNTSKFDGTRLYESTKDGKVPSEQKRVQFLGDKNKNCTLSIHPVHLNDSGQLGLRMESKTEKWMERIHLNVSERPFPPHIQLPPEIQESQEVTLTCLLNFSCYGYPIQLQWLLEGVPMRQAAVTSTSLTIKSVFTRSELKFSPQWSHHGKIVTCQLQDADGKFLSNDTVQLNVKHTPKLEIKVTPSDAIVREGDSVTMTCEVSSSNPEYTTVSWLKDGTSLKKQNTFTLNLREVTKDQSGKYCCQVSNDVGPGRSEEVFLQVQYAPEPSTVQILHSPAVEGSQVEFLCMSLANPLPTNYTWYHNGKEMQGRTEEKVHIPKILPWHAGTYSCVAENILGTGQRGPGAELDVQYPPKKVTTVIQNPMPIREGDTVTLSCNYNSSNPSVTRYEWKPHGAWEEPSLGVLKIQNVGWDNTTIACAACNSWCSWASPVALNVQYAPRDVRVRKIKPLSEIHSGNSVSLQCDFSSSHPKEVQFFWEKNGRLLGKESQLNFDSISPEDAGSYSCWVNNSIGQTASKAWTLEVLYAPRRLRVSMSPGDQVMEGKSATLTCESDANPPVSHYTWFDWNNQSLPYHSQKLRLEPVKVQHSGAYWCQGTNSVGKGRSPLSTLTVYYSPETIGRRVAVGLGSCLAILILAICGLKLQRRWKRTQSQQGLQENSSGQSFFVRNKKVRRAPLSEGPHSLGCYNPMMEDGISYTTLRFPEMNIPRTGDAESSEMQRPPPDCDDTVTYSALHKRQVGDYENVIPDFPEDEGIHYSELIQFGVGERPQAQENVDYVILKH
Procedure, shortened: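 Serial dilutions of sialoside ligands, quantified by periodate-resorcinol assay, mixed in cold HBSS/0.5% BSA with biotinylated Neu5Gcα2–6LacNAc-PAA (1 MDa, 1 μg/mL). ~10^6 hCD22-CHO cells added; 40 min, 4 °C, dark. Two washes, then streptavidin-PE (1:1000) for 30 min at 4 °C. Read by flow cytometry. Triplicate titrations; IC50 from curve fit, 0% = no polymer, 100% = polymer without competitor.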

Daudi cells [3] = assay: uptake of ligand-FITC conjugates by Daudi cells in pure mouse serum; type: cell-based; settings: 60 min, 37 °C
Procedure, shortened: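 FITC-labelled ligand conjugates serially diluted and incubated with ~10^6 Daudi B cells in 100 uL pure mouse serum for 60 min at 37 °C. Cells washed twice in HBSS; uptake read by flow cytometry and curve-fitted.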

hCD22 [4] = target: T1, hCD22; settings: equilibrium dialysis at 4° C; cited from earlier work

In the case of `CC(=O)NC1C(O)CC(O)(C(=O)O)OC1C(O)C(O)CNC(=O)c1ccc(-c2ccccc2)cc1` (stereo not shown) [1a, 9-N-biphenyl carboxamide-Neu5Ac], the “affinity for human CD22” value (human CD22) is given as “low micromolar range”.
In the case of `O=C(CF)N[C@H]1[C@H]([C@H](O)[C@H](O)CNC(=O)c2cccc(Oc3ccccc3)c2)OC(O)(C(=O)O)C[C@@H]1O` (stereo partly shown) [1c, 9-N-m-phenoxybenzamide-Neu5FAc], the “affinity for human CD22” value (human CD22) is given as “low micromolar range”.
With `CC[C@H](C)[C@@H]([C@@H](CC(=O)N1CCC[C@H]1[C@H](OC)[C@@H](C)C(=O)N[C@@H](Cc1ccccc1)C(=O)O)OC)N(C)C(=O)[C@@H](NC(=O)[C@@H](NC)C(C)C)C(C)C` [MMAF, monomethyl auristatin F] (H-[NMeV]V[Dil][Dolaproine]F-OH) the EC50 (Daudi cells [1]) was 0.2 µM.
In the case of `CC(=O)NC1C(NC(=O)C[C@H](NC(=O)[C@H](C)NC(=O)[C@@H](NC(=O)[C@@H](N)CCCCN)C(C)C)C(=O)N[C@@H](CCCCN)C(=O)N[C@H](C(=O)O)[C@@H](C)O)OC(CO)C(OC2OC(CO)C(OC3OC(COC4OC(CO)C(O)C(O)C4OC4OC(CO)C(OC5OC(COC6(C(=O)[O-])CC(O)C(NC(C)=O)C([C@H](O)[C@H](O)CO)O6)C(O)C(O)C5O)C(O)C4NC(C)=O)C(O)C(OC4OC(CO)C(O)C(O)C4OC4OC(CO)C(OC5OC(COC6(C(=O)[O-])CC(O)C(NC(C)=O)C([C@H](O)[C@H](O)CO)O6)C(O)C(O)C5O)C(O)C4NC(C)=O)C3O)C(O)C2NC(C)=O)C1O.[Na+].[Na+]` (stereo partly shown) [SGP], the “fold higher binding affinity for hCD22 compared to the monovalent ligand (6′SLN)” value (hCD22 [2]) is reported as “three-fold higher” and the “binding/uptake by Daudi cells” value (Daudi cells [3]) is reported as “weak or no binding/uptake”.
For Neu5Acα2–6Galβ1–4GlcNAc [6′SLN], the IC50 (hCD22 [2]; competition with Neu5Gc-PAA, 40 min, 4 °C) is given as 62 µM and the Kd (hCD22 [4]) is given as 32 µM.
